From ChEMBL document CHEMBL5104205, “Design and evaluation of poly-nitrogenous adjuvants capable of potentiating antibiotics in Gram-negative bacteria” (RSC Med Chem, 2022)
Converted amounts (≈) assume the structure as drawn.

How the values were obtained:
Pseudomonas aeruginosa [1] = assay: Antibiotic adjuvant activity against Novobiocin-treated Pseudomonas aeruginosa ATCC 9027 assessed as bacterial growth inhibition by broth microdilution assay; format: functional
Outline: (§1)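 Broth microdilution per CLSI M100-S23. Antibiotics spanned 0–256 µg/mL (in DMSO or water), combined with adjuvant at 20, 50 or 100 µM (in DMSO). Inoculum was a 4–6 h culture in full-strength TSB. Plates ran 12–18 h at 37 °C, each treatment in triplicate. OD590 was blank-subtracted and normalized to vehicle growth. MIC is the lowest concentration giving ≥90% inhibition.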

Pseudomonas aeruginosa [2] = assay: Antibiotic adjuvant activity against Rifampicin-treated Pseudomonas aeruginosa ATCC 9027 assessed as bacterial growth inhibition by broth microdilution assay; format: functional; outline: as §1
Escherichia coli [3] = assay: Antibiotic adjuvant activity against Penicillin G-treated wild type Escherichia coli ATCC 25922 assessed as bacterial growth inhibition by broth microdilution assay; format: functional; outline: as §1
Pseudomonas aeruginosa [4] = assay: Antibiotic adjuvant activity against Erythromycin-treated Pseudomonas aeruginosa ATCC 9027 assessed as fold reduction in bacterial growth inhibition by broth microdilution assay; format: functional
Escherichia coli [5] = assay: Antibiotic adjuvant activity against Kanamycin-treated wild type Escherichia coli ATCC 25922 assessed as bacterial growth inhibition by broth microdilution assay; format: functional; outline: as §1
Pseudomonas aeruginosa [6] = assay: Antibiotic adjuvant activity against Kanamycin-treated Pseudomonas aeruginosa ATCC 9027 assessed as bacterial growth inhibition by broth microdilution assay; format: functional; outline: as §1
[7] = Drug uptake in Pseudomonas aeruginosa ATCC 9027 assessed as drug accumulation across outer membrane; format: ADME
Outline: (§2)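 Cells were washed twice in PBS, aliquoted and pre-shaken 10 min at 37 °C. Compound was added and incubated 10 min at 37 °C, with CFU counted before and after. Samples were spun through cold silicone oil. Supernatants were quantified by LC-MS single-ion monitoring against calibration curves.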

Pseudomonas aeruginosa [8] = assay: Antibiotic adjuvant activity against Ampicillin-treated Pseudomonas aeruginosa ATCC 9027 assessed as bacterial growth inhibition by broth microdilution assay; format: functional; outline: as §1
[9] = Drug uptake in wild type Escherichia coli ATCC 25922 assessed as drug accumulation across outer membrane; format: ADME; outline: as §2
Escherichia coli [10] = assay: Antibiotic adjuvant activity against Rifampicin-treated wild type Escherichia coli ATCC 25922 assessed as bacterial growth inhibition by broth microdilution assay; format: functional; outline: as §1
Escherichia coli [11] = assay: Antibiotic adjuvant activity against Ampicillin-treated wild type Escherichia coli ATCC 25922 assessed as bacterial growth inhibition by broth microdilution assay; format: functional; outline: as §1
Escherichia coli [12] = assay: Antibiotic adjuvant activity against Novobiocin-treated wild type Escherichia coli ATCC 25922 assessed as bacterial growth inhibition by broth microdilution assay; format: functional; outline: as §1
Pseudomonas aeruginosa [13] = assay: Antibiotic adjuvant activity against Erythromycin-treated Pseudomonas aeruginosa ATCC 9027 assessed as bacterial growth inhibition by broth microdilution assay; format: functional; outline: as §1
Escherichia coli [14] = assay: Antibiotic adjuvant activity against Erythromycin-treated wild type Escherichia coli ATCC 25922 assessed as bacterial growth inhibition by broth microdilution assay; format: functional; outline: as §1
Pseudomonas aeruginosa [15] = assay: Antibiotic adjuvant activity against Penicillin G-treated Pseudomonas aeruginosa ATCC 9027 assessed as bacterial growth inhibition by broth microdilution assay; format: functional; outline: as §1
Escherichia coli [16] = assay: Antibacterial activity against wild type Escherichia coli ATCC 25922 assessed as bacterial growth inhibition by broth microdilution assay; format: functional
Pseudomonas aeruginosa [17] = assay: Antibacterial activity against Pseudomonas aeruginosa ATCC 9027 assessed as bacterial growth inhibition by broth microdilution assay; format: functional
Escherichia coli [18] = assay: Antibiotic adjuvant activity against Erythromycin-treated wild type Escherichia coli ATCC 25922 assessed as fold reduction in bacterial growth inhibition by broth microdilution assay; format: functional
Pseudomonas aeruginosa [19] = assay: Antibacterial activity against Pseudomonas aeruginosa ATCC 9027 assessed as bacterial growth inhibition at 1000 ug/ml by broth microdilution assay; format: functional
Escherichia coli [20] = assay: Antibiotic adjuvant activity against Novobiocin-treated wild type Escherichia coli ATCC 25922 assessed as fold reduction in bacterial growth inhibition by broth microdilution assay; format: functional
Escherichia coli [21] = assay: Antibacterial activity against wild type Escherichia coli ATCC 25922 assessed as bacterial growth inhibition at 100 ug/ml by broth microdilution assay; format: functional

| SMILES | MIC (Pseudomonas aeruginosa [1]) | MIC (Pseudomonas aeruginosa [2]) | MIC (Escherichia coli [3]) | fold change (FC) (Pseudomonas aeruginosa [4]) | MIC (Escherichia coli [5]) | MIC (Pseudomonas aeruginosa [6]) | Drug uptake [7] | MIC (Pseudomonas aeruginosa [8]) | Drug uptake [9] | MIC (Escherichia coli [10]) | MIC (Escherichia coli [11]) | MIC (Escherichia coli [12]) | MIC (Pseudomonas aeruginosa [13]) | MIC (Escherichia coli [14]) | MIC (Pseudomonas aeruginosa [15]) | MIC (Escherichia coli [16]) | MIC (Pseudomonas aeruginosa [17]) | also measured |
| --- | --- | --- | --- | --- | --- | --- | --- | --- | --- | --- | --- | --- | --- | --- | --- | --- | --- | --- |
| Cl.Cl.Nc1ccc(NC(=O)CCC(=O)Nc2ccc(N)cc2)cc1 | 256 µg/mL | 16 µg/mL | 64 µg/mL | 2 | 64 µg/mL | > 64 µg/mL | 2 nmol | 128 µg/mL | 3.3 nmol | 8 µg/mL | 16 µg/mL | 128 µg/mL | 64 µg/mL | 128 µg/mL | > 256 µg/mL |  |  |  |
| CC1(C)S[C@@H]2[C@H](NC(=O)[C@H](N)c3ccccc3)C(=O)N2[C@H]1C(=O)O [AMPICILLIN] |  |  |  |  |  |  | < 0.06 nmol |  | < 0.06 nmol |  |  |  |  |  |  | 16 µg/mL (≈ 45.8 µM) | 128 µg/mL (≈ 366 µM) |  |
| CC1(C)S[C@@H]2[C@H](NC(=O)Cc3ccccc3)C(=O)N2[C@H]1C(=O)O [PENICILLIN G] |  |  |  |  |  |  |  |  |  |  |  |  |  |  |  | 64 µg/mL (≈ 191 µM) | > 256 µg/mL |  |
| Cl.Cl.N=C(N)Nc1ccc(NC(=O)CCC(=O)Nc2ccc(NC(=N)N)cc2)cc1 | 256 µg/mL | 16 µg/mL | 64 µg/mL | 2 | 64 µg/mL | > 64 µg/mL | 1.1 nmol | 128 µg/mL | 1.1 nmol | 8 µg/mL | 16 µg/mL | 64 µg/mL | 64 µg/mL | 64 µg/mL | > 256 µg/mL |  |  | fold change (FC) (Escherichia coli [18]): 2; inhibition at 1000 µg/mL (Pseudomonas aeruginosa [19]): 33%; fold change (FC) (Escherichia coli [20]): 2; inhibition at 100 µg/mL (Escherichia coli [21]): 18% |
| NC[C@H]1O[C@H](O[C@H]2[C@H](O)[C@@H](O[C@H]3O[C@H](CO)[C@@H](O)[C@H](N)[C@H]3O)[C@H](N)C[C@@H]2N)[C@H](O)[C@@H](O)[C@@H]1O [KANAMYCIN] |  |  |  |  |  |  |  |  |  |  |  |  |  |  |  | 64 µg/mL (≈ 132 µM) | > 64 µg/mL |  |
| Cl.Cl.N=C(N)c1ccc(NC(=O)CCC(=O)Nc2ccc(C(=N)N)cc2)cc1 | 256 µg/mL | 16 µg/mL | 64 µg/mL | 2 | 64 µg/mL | > 64 µg/mL | 0.9 nmol | 128 µg/mL | 1 nmol | 4 µg/mL | 16 µg/mL | 64 µg/mL | 64 µg/mL | 128 µg/mL | > 256 µg/mL |  |  |  |
| CC[C@H]1OC(=O)[C@H](C)[C@@H](O[C@H]2C[C@@](C)(OC)[C@@H](O)[C@H](C)O2)[C@H](C)[C@@H](O[C@@H]2O[C@H](C)C[C@H](N(C)C)[C@H]2O)[C@](C)(O)C[C@@H](C)C(=O)[C@H](C)[C@@H](O)[C@]1(C)O [ERYTHROMYCIN] |  |  |  |  |  |  |  |  |  |  |  |  |  |  |  | 128 µg/mL (≈ 174 µM) | 128 µg/mL (≈ 174 µM) |  |
| CO[C@H]1/C=C/O[C@@]2(C)Oc3c(C)c(O)c4c(O)c(c(/C=N/N5CCN(C)CC5)c(O)c4c3C2=O)NC(=O)/C(C)=C\C=C\[C@H](C)[C@H](O)[C@@H](C)[C@@H](O)[C@@H](C)[C@H](OC(C)=O)[C@@H]1C [RIFAMPIN] |  |  |  |  |  |  |  |  |  |  |  |  |  |  |  | 8 µg/mL (≈ 9.72 µM) | 16 µg/mL (≈ 19.4 µM) |  |
| O=C(O)c1cn(C2CC2)c2cc(N3CCNCC3)c(F)cc2c1=O [CIPROFLOXACIN] |  |  |  |  |  |  | 1.8 nmol |  | 2.4 nmol |  |  |  |  |  |  |  |  |  |
| CO[C@@H]1[C@@H](OC(N)=O)[C@@H](O)[C@H](Oc2ccc3c(O)c(NC(=O)c4ccc(O)c(CC=C(C)C)c4)c(=O)oc3c2C)OC1(C)C [NOVOBIOCIN] |  |  |  |  |  |  |  |  |  |  |  |  |  |  |  | 128 µg/mL (≈ 209 µM) | 256 µg/mL (≈ 418 µM) |  |
| Cl.Cl.N=C(N)Nc1ccc(NC(=O)CCC(=O)Nc2ccc(N)cc2)cc1 | 256 µg/mL | 16 µg/mL | 64 µg/mL | 2 | 64 µg/mL | > 64 µg/mL | 0.3 nmol | 128 µg/mL | 1.3 nmol | 8 µg/mL | 16 µg/mL | 64 µg/mL | 64 µg/mL | 64 µg/mL | > 256 µg/mL |  |  | fold change (FC) (Escherichia coli [18]): 2 |
